Drawing on ChEMBL document CHEMBL1147030, “N-thiolated beta-lactams: Studies on the mode of action and identification of a primary cellular target in Staphylococcus aureus” (2007), this text covers Activity for four molecules.

In experiment [1] the test system is Staphylococcus aureus. Put plainly: Effect on RNA transcription in Staphylococcus aureus ATCC 25923 assessed as [3H]uridine incorporation after 20 mins relative to control. Format: functional. In a few lines:
(§1)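 Early log-phase cells in Luria Broth labelled with 3 μCi [methyl-3H]thymidine (DNA) or 3 μCi [5-3H]uridine (RNA), with or without drug at twice the MIC; ciprofloxacin (DNA) or rifampicin (RNA) as reference inhibitors, DMSO control. 50 μL samples taken at 5, 10, 20, 30, 45, 60 min into ice-cold 10% TCA; precipitated radioactivity by liquid scintillation, expressed relative to untreated control.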

Experiment [2] concerns Staphylococcus aureus. Briefly: Effect on DNA replication in Staphylococcus aureus ATCC 25923 assessed as inhibition of [3H]thymidine utilization after 30 mins relative to control. Format: functional. Also noted: scale not given: the % may be the effect or the level left. An outline of the steps:
as §1

Experiment [3] has as its system Staphylococcus aureus. Briefly: Inhibition of cell wall biosynthesis in Staphylococcus aureus assessed as cytoplasmic membrane rupture. In kind it is functional, organism-based. In a few lines:
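S. aureus ATCC 25923 lawns on TSA with 6-mm paper discs carrying 20 μg compound or penicillin G. SEM: after 24 h at 37°C, agar at the edge of inhibition zones cut out, glutaraldehyde-osmium fixed, gold/palladium coated, imaged for cell morphology. Light microscopy: after 4–5 h, cells lifted onto coverslips from zones, Gram-stained (safranin counterstain), viewed bright-field.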

The test system of experiment [4] is Staphylococcus aureus. Put plainly: Growth inhibition against penicillin-susceptible Staphylococcus ATCC 25923 aureus after 24 hrs. Format: functional, organism-based. In a few lines: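 Well-diffusion plate: 10^8 suspension in PBS pH 7.4 swabbed on TSA; 6-mm wells loaded with 20 μg compound (from 1 mg/mL DMSO stock), penicillin G 20 μg as comparator; 37°C, 24 h; growth-inhibition zones read.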

The subject of experiment [5] is Staphylococcus aureus. Put plainly: Growth inhibition against methicillin-susceptible Staphylococcus aureus ATCC 25923 after 2 hrs by agar dilution. In kind it is functional, organism-based.
Experiment [6] relates to Staphylococcus aureus. Put plainly: Effect on fatty acid biosynthesis in Staphylococcus aureus RN4220 assessed as [3H]acetate uptake relative to control. In kind it is functional, organism-based. An outline of the steps: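 Strain RN4220 grown at 37 °C to A600 0.11 (1.3 x 10^7 cfu/mL), split into 5 mL tubes; drug added at 1x or 2x MIC (final DMSO 2%), penicillin G 2xMIC and no-drug controls. After 5 min, 3H-acetate added (4 μCi/mL); 0.8 mL aliquots at 15, 30, 45, 60 min extracted with chloroform/methanol; uptake compared with controls.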

Experiment [7] has as its system Staphylococcus aureus. Briefly: Growth inhibition against […] Staphylococcus aureus ATCC 25923 after 2 hrs by agar dilution. Format: functional, organism-based. In a few lines: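 Log-phase overnight culture inoculated at 10^6 cfu/mL into fresh Mueller-Hinton broth and shaken 1 hr at 35°C. Compound in DMSO then added at 1, 5 or 10 times the MIC, with MIC set by agar dilution in Mueller-Hinton II agar read after 24 hr at 37°C. Growth was followed by viable counts from plated dilutions (colonies counted after 24 hr) and OD 630 nm.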

In a further experiment the test system is Escherichia coli. Briefly: Effect on pBR322 fragmentation at 5 to 100 uM after 24 hrs by agarose gel electrophoresis. In kind it is functional. In a few lines:
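Supercoiled pBR322 (0.5 μg) in 50 mM sodium phosphate, pH 7.4, treated with 5–100 μM compound (added in DMSO; DMSO-only lane as control), 37°C for 24 h. Aliquots run on 1.2% agarose/TAE gel with ethidium bromide at 80 V/10 cm for 2.5 h, UV visualization of single- and double-strand breakage.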

Calls of active or inactive are those of the source. No cut-off for these calls is given here. Some results are limits rather than exact numbers.

Regarding `CO[C@H]1/C=C/O[C@@]2(C)Oc3c(C)c(O)c4c(O)c(c(/C=N/N5CCN(C)CC5)c(O)c4c3C2=O)NC(=O)/C(C)=C\C=C\[C@H](C)[C@H](O)[C@@H](C)[C@@H](O)[C@@H](C)[C@H](OC(C)=O)[C@@H]1C` [RIFAMPIN], the Activity in the experiment on Staphylococcus aureus [1] is given as less than 20%.

Regarding `O=C(O)c1cn(C2CC2)c2cc(N3CCNCC3)c(F)cc2c1=O` [CIPROFLOXACIN], in the experiment on Staphylococcus aureus [2], the Activity is given as 65%.

For the molecule `CC1(C)S[C@@H]2[C@H](NC(=O)Cc3ccccc3)C(=O)N2[C@H]1C(=O)O`, in the experiment with Staphylococcus aureus [3], the result was Active. In addition, in the experiment on Staphylococcus aureus [4], the outcome was inactive.

For `CO[C@H]1C(=O)N(SC)[C@H]1c1ccccc1Cl`, the result with Staphylococcus aureus [5], in the experiment on Staphylococcus aureus [6], in the experiment on Staphylococcus aureus [4] and with Staphylococcus aureus [7] was Active. Further, the outcome with Staphylococcus aureus [3] and in the experiment with Escherichia coli was inactive. Further, the values for the Activity in the experiment with Staphylococcus aureus [2] and with Staphylococcus aureus [1] were more than 90% and 80%, respectively.
